According to ChEMBL document CHEMBL4219066, “Identification and Mitigation of Reactive Metabolites of 2-Aminoimidazole-Containing Microsomal Prostaglandin E Synthase-1 Inhibitors Terminated Due to Clinical Drug-Induced Liver Injury” (J Med Chem, 2018):
One block for each molecule: values may come before it.

Columns and labels:
[1] = Drug level in rat hepatocytes treated with LY3031207 at 2 uM after 4 hrs by LC-MS/MS analysis; format: ADME, cell-based, Hepatocyte
[2] = Drug level in dog hepatocytes treated with LY3031207 at 2 uM after 4 hrs by LC-MS/MS analysis; format: ADME, cell-based, Canis lupus familiaris, Hepatocyte
[3] = Drug level in human hepatocytes treated with LY3031207 at 2 uM after 4 hrs by LC-MS/MS analysis; format: ADME, cell-based, Hepatocyte
[4] = In vivo drug level in human plasma treated with LY3031207 by HPLC-MS analysis; format: ADME, organism-based
[5] = In vivo drug level in human urine treated with LY3031207 by HPLC-MS analysis; format: ADME, organism-based
[6] = Drug level in rat hepatocytes treated with LY3023703 at 2 uM after 4 hrs by LC-MS/MS analysis; format: ADME, cell-based, Hepatocyte
[7] = Drug level in human hepatocytes treated with LY3023703 at 2 uM after 4 hrs by LC-MS/MS analysis; format: ADME, cell-based, Hepatocyte
[8] = Drug level in Beagle dog plasma treated with LY3023703 at 300 to 600 mg/kg, po measured after 2 hrs post dose by LC/MS analysis; format: ADME, organism-based, Canis lupus familiaris; conditions: in vivo
[9] = In vivo drug level in human plasma treated with LY3023703 by HPLC-MS analysis; format: ADME, organism-based
[10] = In vivo drug level in human urine treated with LY3023703 by HPLC-MS analysis; format: ADME, organism-based
[11] = Drug level in rat hepatocytes treated with 2-(Difluoromethyl)-N-(4-methyl-5-(4-(trifluoromethyl)-phenyl)-1H-imidazol-2-yl)-5-(pivalamidomethyl)nicotinamide at 2 uM after 4 hrs by LC-MS/MS analysis; format: ADME, cell-based, Hepatocyte
[12] = Drug level in dog hepatocytes treated with 2-(Difluoromethyl)-N-(4-methyl-5-(4-(trifluoromethyl)-phenyl)-1H-imidazol-2-yl)-5-(pivalamidomethyl)nicotinamide at 2 uM after 4 hrs by LC-MS/MS analysis; format: ADME, cell-based, Canis lupus familiaris, Hepatocyte
[13] = Drug level in human hepatocytes treated with 2-(Difluoromethyl)-N-(4-methyl-5-(4-(trifluoromethyl)-phenyl)-1H-imidazol-2-yl)-5-(pivalamidomethyl)nicotinamide at 2 uM after 4 hrs by LC-MS/MS analysis; format: ADME, cell-based, Hepatocyte
[14] = Drug level in human hepatocytes treated with 2-Chloro-N-(4-methyl-1H-imidazol-2-yl)-5-(pivalamidomethyl)benzamide at 2 uM after 4 hrs by LC-MS/MS analysis; format: ADME, cell-based, Hepatocyte
[15] = Drug level in rat hepatocytes treated with 2-Chloro-N-(4-methyl-1H-imidazol-2-yl)-5-(pivalamidomethyl)benzamide at 2 uM after 4 hrs by LC-MS/MS analysis; format: ADME, cell-based, Hepatocyte
[16] = Drug level in human hepatocytes treated with 2 -Chloro-N-(4,5-dimethyl-1H-imidazol-2-yl)-5-(pivalamidomethyl)benzamide at 2 uM after 4 hrs by LC-MS/MS analysis; format: ADME, cell-based, Hepatocyte
[17] = Drug level in rat hepatocytes treated with 2 -Chloro-N-(4,5-dimethyl-1H-imidazol-2-yl)-5-(pivalamidomethyl)benzamide at 2 uM after 4 hrs by LC-MS/MS analysis; format: ADME, cell-based, Hepatocyte
[18] = Drug level in dog hepatocytes treated with LY3023703 at 2 uM after 4 hrs by LC-MS/MS analysis; format: ADME, cell-based, Canis lupus familiaris, Hepatocyte
[19] = Drug metabolism in rat hepatocytes assessed as 2-(2-chloro-5-(pivalamidomethyl)benzamido)-1H-imidazole-4-carboxylic acid formation at 2 uM after 4 hrs by LC-MS/MS analysis; format: ADME, cell-based, Hepatocyte
[20] = Drug metabolism in human hepatocytes assessed as 2-(2-chloro-5-(pivalamidomethyl)benzamido)-1H-imidazole-4-carboxylic acid formation at 2 uM after 4 hrs by LC-MS/MS analysis; format: ADME, cell-based, Hepatocyte
[21] = Drug level in human hepatocytes treated with 2-(2-Chloro-5-(pivalamidomethyl)benzamido)-N-phenyl-1Himidazole-4-carboxamide at 2 uM after 4 hrs by LC-MS/MS analysis; format: ADME, cell-based, Hepatocyte
[22] = Drug level in rat hepatocytes treated with 2-(2-Chloro-5-(pivalamidomethyl)benzamido)-N-phenyl-1Himidazole-4-carboxamide at 2 uM after 4 hrs by LC-MS/MS analysis; format: ADME, cell-based, Hepatocyte
[23] = Drug level in human liver microsomes treated with 2-Chloro-N-(4-methyl-1H-imidazol-2-yl)-5-(pivalamidomethyl)benzamide at 2 uM after 0.5 hrs in presence of 1:1 ratio of unlabeled GSH and [glycine 13C2,15N]-labelled GSH by HPLC-MS analysis; format: ADME, microsome
Outline: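 Glutathione-trapping incubation in human liver microsomes fortified with GSH to capture reactive intermediates. Metabolites and GSH adducts were identified by MS.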

SMILES: CC(C)(C)C(=O)NCc1ccc(Cl)c(C(=O)NC(=N)N)c1
Drug metabolism [4]: Metabolite_Detected
Drug metabolism [5]: Metabolite_Detected
Drug metabolism [14]: Metabolite_Detected
Drug metabolism [15]: Metabolite_Detected
Drug metabolism [16]: Metabolite_Detected
Drug metabolism [17]: Metabolite_Detected

SMILES: C=C(C)C(=O)NCc1cnc(C(F)F)c(C(=O)Nc2nc(C)c(-c3ccc(C(F)(F)F)cc3)[nH]2)c1
Drug metabolism [6]: Metabolite_Detected
Drug metabolism [9]: Metabolite_Detected

SMILES: Cc1nc(NC(=O)c2cc(CNC(=O)C(C)(C)O)cnc2C(F)F)[nH]c1-c1ccc(C(F)(F)F)cc1
Drug metabolism [6]: Metabolite_Detected
Drug metabolism [18]: Metabolite_Detected
Drug metabolism [7]: Metabolite_Detected
Drug metabolism [8]: Metabolite_Detected
Drug metabolism [9]: Metabolite_Detected
Drug metabolism [10]: Metabolite_Detected

SMILES: CC(C)(CO)C(=O)NCc1ccc(Cl)c(C(=O)Nc2nc(C(=O)Nc3ccccc3)c[nH]2)c1
Drug metabolism [21]: Metabolite_Detected
Drug metabolism [22]: Metabolite_Detected

SMILES: Cc1nc(NC(=O)c2cc(CNC(=O)C(C)(C)CO)ccc2Cl)[nH]c1C
Drug metabolism [16]: Metabolite_Detected
Drug metabolism [17]: Metabolite_Detected

SMILES: Cc1c[nH]c(NC(=O)c2cc(CNC(=O)C(C)(C)CO)ccc2Cl)n1
Drug metabolism [14]: Metabolite_Detected
Drug metabolism [15]: Metabolite_Detected

SMILES: CC(C)(C)C(=O)NCc1ccc(Cl)c(C(=O)O)c1
Drug metabolism [21]: Metabolite_Detected
Drug metabolism [22]: Metabolite_Detected

SMILES: CC(C)(C)C(=O)NCc1cnc(C(F)F)c(C(=O)Nc2nc(CO)c(-c3ccc(C(F)(F)F)cc3)[nH]2)c1
Drug metabolism [12]: Metabolite_Detected

SMILES: CC(C)(C)C(=O)NCc1ccc(Cl)c(C(=O)Nc2nc(CSC[C@H](NC(=O)CC[C@H](N)C(=O)O)C(=O)NCC(=O)O)c[nH]2)c1
Drug metabolism [23]: Metabolite_Detected

SMILES: Cc1nc(NC(=O)c2cc(CN)cnc2C(F)F)[nH]c1-c1ccc(C(F)(F)F)cc1
Drug metabolism [10]: Metabolite_Detected

SMILES: CC(C)C(=O)NCc1cnc(C(F)F)c(C(=O)NC(=N)N)c1
Drug metabolism [6]: Metabolite_Detected
Drug metabolism [18]: Metabolite_Detected
Drug metabolism [7]: Metabolite_Detected
Drug metabolism [10]: Metabolite_Detected

The remaining lines, values ahead:

Drug metabolism [1]: Metabolite_Detected
Drug metabolism [2]: Metabolite_Detected
Drug metabolism [3]: Metabolite_Detected
Drug metabolism [4]: Metabolite_Detected
Drug metabolism [5]: Metabolite_Detected
SMILES: CC(C)(C)C(=O)NCc1ccc(Cl)c(C(=O)Nc2nc(O)c[nH]2)c1

Drug metabolism [6]: Metabolite_Detected
Drug metabolism [7]: Metabolite_Detected
Drug metabolism [8]: Metabolite_Detected
Drug metabolism [9]: Metabolite_Detected
Drug metabolism [10]: Metabolite_Detected
SMILES: Cc1nc(NC(=O)c2cc(CNC(=O)C(C)CO)cnc2C(F)F)[nH]c1-c1ccc(C(F)(F)F)cc1 (configuration not stated)

Drug metabolism [8]: Metabolite_Detected
SMILES: Cc1nc(N[C@@H]2O[C@H](C(=O)O)[C@@H](O)[C@H](O)[C@H]2O)[nH]c1-c1ccc(C(F)(F)F)cc1

Drug metabolism [6]: Metabolite_Detected
Drug metabolism [7]: Metabolite_Detected
Drug metabolism [8]: Metabolite_Detected
SMILES: Cc1nc(N)[nH]c1-c1ccc(C(F)(F)F)cc1

Drug metabolism [11]: Metabolite_Detected
Drug metabolism [12]: Metabolite_Detected
Drug metabolism [13]: Metabolite_Detected
SMILES: CC(C)(C)C(=O)NCc1cnc(C(F)F)c(C(=O)NC(=N)N)c1

Drug metabolism [8]: Metabolite_Detected
SMILES: CC(=O)Nc1nc(C)c(-c2ccc(C(F)(F)F)cc2)[nH]1

Drug metabolism [1]: Metabolite_Detected
Drug metabolism [2]: Metabolite_Detected
Drug metabolism [3]: Metabolite_Detected
Drug metabolism [4]: Metabolite_Detected
Drug metabolism [5]: Metabolite_Detected
SMILES: CC(C)(CO)C(=O)NCc1ccc(Cl)c(C(=O)Nc2ncc[nH]2)c1

Drug metabolism [1]: Metabolite_Detected
Drug metabolism [2]: Metabolite_Detected
Drug metabolism [3]: Metabolite_Detected
Drug metabolism [5]: Metabolite_Detected
SMILES: CC(C)(C)C(=O)NCc1ccc(Cl)c(C(=O)NC2=NC(O)C(O)N2)c1 (configuration not stated)

Drug metabolism [14]: Metabolite_Detected
Drug metabolism [19]: Metabolite_Detected
Drug metabolism [20]: Metabolite_Detected
Drug metabolism [15]: Metabolite_Detected
SMILES: CC(C)(C)C(=O)NCc1ccc(Cl)c(C(=O)Nc2nc(CO)c[nH]2)c1

Drug metabolism [11]: Metabolite_Detected
Drug metabolism [12]: Metabolite_Detected
Drug metabolism [13]: Metabolite_Detected
SMILES: Cc1nc(NC(=O)c2cc(CNC(=O)C(C)(C)CO)cnc2C(F)F)[nH]c1-c1ccc(C(F)(F)F)cc1

Drug metabolism [23]: Metabolite_Detected
SMILES: CC(C)(C)C(=O)NCc1ccc(Cl)c(C(=O)Nc2nc(CSC[C@H](N)C(=O)NCC(=O)O)c[nH]2)c1

Drug metabolism [16]: Metabolite_Detected
Drug metabolism [17]: Metabolite_Detected
SMILES: Cc1[nH]c(NC(=O)c2cc(CNC(=O)C(C)(C)C)ccc2Cl)nc1CO

Drug metabolism [5]: Metabolite_Detected
SMILES: CC(C)(CO)C(=O)NCc1ccc(Cl)c(C(=O)NC(=N)N)c1
